Experimental data reported in article PMC12667952 (bioRxiv, 2025).
“Also recorded” adds a separate entry of the source.

Key:
[1] = target: serotonin 2A (5-HT2A) receptor (Homo sapiens, UniProt P28223); assay: 5-HT2A receptor antagonist IC50 determination; format: cell-based
muscarinic receptors = assay: Cerep panel off-target selectivity screen, muscarinic receptors; format: binding; conditions: 1 × 10^-5 M
mice [2] = assay: Side effect scoring; format: in vivo, mouse
In short: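 Adverse events, including sedation, recorded at each time point as mice were placed in the testing apparatus after i.p. dosing. Each scored 0–3 (none, mild, moderate, severe), and scores averaged per treatment group.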

mice [3] = assay: Grip strength test; format: in vivo, mouse; conditions: 30 min post-injection
[4] = Study 2: in-life plasma and CNS drug exposure study in male C57BL/6 mice; format: in vivo, mouse; conditions: 50 mg/kg i.p., 30 min
In short: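 Contract in-life study in male C57BL/6 mice (22 ± 2 g), acclimated for 3 days. Plasma and brain sampled at 30 and 120 min post-injection. Unbound plasma and brain concentrations calculated.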

hGlyT2^WT [5] = target: T1, hGlyT2^WT (Homo sapiens, UniProt Q9Y345); format: cell-based; conditions: glycine concentration-dependent currents with co-applied inhibitor
T1 sequence (Q9Y345 1-797): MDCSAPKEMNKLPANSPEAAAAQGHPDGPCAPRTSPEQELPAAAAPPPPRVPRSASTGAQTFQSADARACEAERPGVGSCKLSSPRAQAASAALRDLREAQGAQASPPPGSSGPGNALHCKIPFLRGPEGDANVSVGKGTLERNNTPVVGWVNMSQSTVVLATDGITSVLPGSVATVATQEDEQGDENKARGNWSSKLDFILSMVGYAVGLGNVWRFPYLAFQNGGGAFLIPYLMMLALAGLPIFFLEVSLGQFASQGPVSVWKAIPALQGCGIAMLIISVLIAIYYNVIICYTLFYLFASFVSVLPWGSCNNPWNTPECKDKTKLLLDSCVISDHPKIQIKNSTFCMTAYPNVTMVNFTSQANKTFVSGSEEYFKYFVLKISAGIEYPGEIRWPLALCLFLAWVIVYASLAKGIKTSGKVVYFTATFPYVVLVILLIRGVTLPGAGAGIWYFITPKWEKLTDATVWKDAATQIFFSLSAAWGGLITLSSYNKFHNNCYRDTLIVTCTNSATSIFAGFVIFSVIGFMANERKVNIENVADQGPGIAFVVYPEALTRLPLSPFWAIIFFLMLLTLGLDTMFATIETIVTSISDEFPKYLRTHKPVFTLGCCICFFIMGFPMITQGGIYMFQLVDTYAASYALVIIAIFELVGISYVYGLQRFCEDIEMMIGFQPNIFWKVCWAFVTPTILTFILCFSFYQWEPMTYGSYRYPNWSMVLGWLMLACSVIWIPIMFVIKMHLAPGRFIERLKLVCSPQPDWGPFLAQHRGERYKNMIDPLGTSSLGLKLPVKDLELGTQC

CCI mice = assay: Cold allodynia; format: in vivo, mouse; conditions: for Peak reduction of response rate to acetone stimulus: by 2-hour time point
In short: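 CCI mice tested 14 days after surgery. […] Acetone-evoked cold allodynia scored before surgery, at t = 0 before dosing, and at 0.5, 1, 1.5, 2, 4 and 6 h. Expressed as % of maximal possible responses. Two-way ANOVA with Dunnett's test versus vehicle.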

hGlyT2^WT [6] = target: T1, hGlyT2^WT; assay: Sodium dependence of inhibition of glycine transport currents; format: cell-based; conditions: 300 μM glycine
hGlyT2^WT [7] = target: T1, hGlyT2^WT; assay: Reversibility; format: cell-based; conditions: washout, hGlyT2^WT
In short: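 Xenopus oocytes injected with 20 ng hGlyT2 WT cRNA and held 3–6 days at 18 °C. Glycine currents recorded by two-electrode voltage clamp at −60 mV. Test compound applied at a single concentration (10 μM maximum), then washed out. Recovery of 30 µM glycine-evoked currents followed to 30 min, normalised to pre-inhibitor current. n ≥ 5 from at least two frogs.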

adenosine receptors = assay: Cerep panel off-target selectivity screen, adenosine receptors; format: binding; conditions: 1 × 10^-5 M
naïve mice = assay: Accelerating rotarod, motor coordination in naïve mice; format: in vivo, mouse
In short: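 Naïve mice trained for 3 days on an accelerating rotarod with large cylinders (3 sessions/day at 30-min intervals, 5 min acclimatisation each day), speed rising from 4 to 20 rpm over 180 s. Test compound given i.p. in 5% Solutol in PBS. Tested at t = 0 and 30, 60, 90, 120 and 180 min post-dose. Performance normalised to % baseline.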

histamine (H1) = assay: Cerep panel off-target selectivity screen, H1; format: binding; conditions: 1 × 10^-5 M

serotonin 2A (5-HT2A) receptor, sequence (P28223 whole entry, species assumed): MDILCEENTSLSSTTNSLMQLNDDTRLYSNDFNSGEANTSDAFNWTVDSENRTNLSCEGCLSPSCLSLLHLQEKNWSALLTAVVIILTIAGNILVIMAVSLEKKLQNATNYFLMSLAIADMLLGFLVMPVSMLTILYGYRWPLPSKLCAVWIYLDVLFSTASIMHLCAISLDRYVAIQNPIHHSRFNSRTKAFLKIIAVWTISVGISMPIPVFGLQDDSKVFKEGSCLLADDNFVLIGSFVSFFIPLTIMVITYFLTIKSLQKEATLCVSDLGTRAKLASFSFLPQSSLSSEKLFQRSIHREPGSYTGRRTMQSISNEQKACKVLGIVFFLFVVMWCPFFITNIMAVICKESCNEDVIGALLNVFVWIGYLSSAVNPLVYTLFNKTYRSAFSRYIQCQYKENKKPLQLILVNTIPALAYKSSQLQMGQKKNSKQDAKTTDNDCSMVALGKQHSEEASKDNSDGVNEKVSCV

## CN(C)C1(CNC(=O)c2ccc3c(c2)CCN3C(=O)c2ccccc2)CCOCC1 [RPI-GLYT2–82, 1-benzoyl-N-((4-(dimethylamino)tetrahydro-2H-pyran-4-yl)methyl)indoline-5-carboxamide]
[1]
  IC50: 1900 nM
Muscarinic receptors
  Activity at muscarinic receptors: inactive
Mice [2]; 250 mg/kg (maximal dose)
  Sedation: transient sedation
Mice [2]; 250 mg/kg i.p.
  Time to full recovery from sedation: ≤ 90 min
Mice [3]; 50 mg/kg
  Grip strength (muscle weakness): not at 50 mg/kg
Mice [3]; 250 mg/kg, recovered at 60 minutes
  Grip strength (muscle weakness): transient deficits in the grip-strength test; also recorded: transient muscle weakness
[4]
  Cu,b, calculated unbound concentration in brain: 597.89 nM
hGlyT2^WT [5]
  Mechanism of inhibition: non-competitive inhibitor
CCI mice; 50 mg/kg i.p.
  Peak reduction of response rate to acetone stimulus: 59%
CCI mice; 100 mg/kg i.p.
  Peak reduction of response rate to acetone stimulus: 62%
CCI mice; 50 and 100 mg/kg
  Efficacy at alleviating cold allodynia compared to gabapentin: comparable efficacy to the control compound gabapentin; also recorded: equivalent efficacy
  Time of peak anti-allodynia effects, cold allodynia: ≤ 2 h
hGlyT2^WT [6]; IC50 at 20 mM Na+, 20 mM Na+, choline chloride substitute
  IC50: 159 nM
hGlyT2^WT [6]; IC50 at 100 mM Na+, 100 mM Na+
  IC50: 279 nM
hGlyT2^WT [7]
  Reversibility of inhibition (recovery of glycine-induced currents): recovered to pre-inhibition levels within five minutes
Adenosine receptors
  Activity at adenosine receptors: inactive
naïve mice; 50 mg/kg analgesic dose
  Adverse neuromotor effects or muscle weakness (rotarod, grip strength, sedation): not associated with adverse neuromotor effects or muscle weakness
naïve mice; 250 mg/kg
  Rotarod performance: transient reduction in rotarod performance
naïve mice; 250 mg/kg i.p., restored over the 90-minute time course
  Initial reduction in baseline rotarod performance: 61%
Histamine (H1)
  Activity at histamine H1: inactive
